Measured values taken from ChEMBL document CHEMBL3600378 (J Med Chem, 2015).
Calls of active or inactive are those of the source. The rule behind the calls is not given here.

Legend:
[1] = biological target: T1, Beta-3 adrenergic receptor (Homo sapiens, UniProt P13945); test: Intrinsic activity at human beta3-adrenergic receptor expressed in CHO cells assessed as increase of cAMP level after 30 mins relative to isoproterenol; assay type: functional, cell-based
Method in brief: (§1)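 Stably transfected CHO cells expressing human β1, β2 or β3 or marmoset β3 receptor were grown in Ham's F-12 with 10% FBS and geneticin, seeded at 2×10⁴ cells/well and grown about 20 h. Cells spent 15 min serum-free, then 30 min with compound in medium containing HEPES and isobutylmethylxanthine. Lysate cAMP was measured by kit. […] EC50 is the half-maximal concentration for each compound.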
Target sequence in this assay (P13945 whole entry, looked up): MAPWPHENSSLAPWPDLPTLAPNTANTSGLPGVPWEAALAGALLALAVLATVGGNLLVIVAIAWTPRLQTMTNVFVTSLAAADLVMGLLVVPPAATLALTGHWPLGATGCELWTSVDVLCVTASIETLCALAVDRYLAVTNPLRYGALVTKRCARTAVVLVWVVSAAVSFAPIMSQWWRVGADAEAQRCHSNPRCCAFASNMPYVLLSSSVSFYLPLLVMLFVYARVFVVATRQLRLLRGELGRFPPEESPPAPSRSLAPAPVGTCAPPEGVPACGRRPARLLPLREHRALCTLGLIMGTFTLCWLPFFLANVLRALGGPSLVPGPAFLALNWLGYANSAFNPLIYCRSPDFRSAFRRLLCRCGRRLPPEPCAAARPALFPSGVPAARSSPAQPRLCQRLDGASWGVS

[2] = biological target: T1, Beta-3 adrenergic receptor; test: Agonist activity at human recombinant beta3-adrenergic receptor expressed in CHO cells assessed as increase of cAMP level after 30 mins; assay type: functional, cell-based
Target sequence in this assay (P13945 whole entry): as the sequence (P13945 whole entry, looked up) above

[3] = biological target: T2, Alpha-1A adrenergic receptor (Homo sapiens, UniProt P35348); test: Agonist activity at human alpha1A-adrenergic receptor expressed in HEK293 cells assessed as calcium flux by fluorescence assay; assay type: functional, cell-based
T2 sequence (P35348 whole entry): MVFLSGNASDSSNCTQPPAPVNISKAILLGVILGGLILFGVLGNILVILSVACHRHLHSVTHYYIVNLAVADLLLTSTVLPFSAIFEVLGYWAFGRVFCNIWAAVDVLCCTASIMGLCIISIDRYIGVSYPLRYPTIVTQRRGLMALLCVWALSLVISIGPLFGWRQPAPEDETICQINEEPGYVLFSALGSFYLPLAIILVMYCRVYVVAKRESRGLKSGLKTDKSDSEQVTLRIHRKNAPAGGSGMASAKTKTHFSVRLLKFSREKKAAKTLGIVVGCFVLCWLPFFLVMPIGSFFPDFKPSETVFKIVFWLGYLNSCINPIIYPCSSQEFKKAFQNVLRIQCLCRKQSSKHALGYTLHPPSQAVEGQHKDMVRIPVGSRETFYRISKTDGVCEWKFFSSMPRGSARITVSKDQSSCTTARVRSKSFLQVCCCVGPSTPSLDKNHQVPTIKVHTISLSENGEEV

[4] = biological target: T3, Alpha-1A adrenergic receptor (Homo sapiens) (UniProt P35348); test: Intrinsic activity at human alpha1A-adrenergic receptor expressed in HEK293 cells assessed as calcium flux by fluorescence assay relative to norepinephrine; assay type: functional, cell-based
T3 sequence (whole entry): T2 sequence (P35348 whole entry)

[5] = organism: Homo sapiens; test: Selectivity ratio of EC50 for human alpha1A-adrenergic receptor to EC50 for human beta3-adrenergic receptor
[6] = organism: Callithrix jacchus; test: Agonist activity at marmoset beta3-adrenergic receptor relative to isoproterenol; method in brief: as §1
[7] = biological target: Beta-1 adrenergic receptor (Homo sapiens, UniProt P08588); test: Agonist activity at human beta1-adrenergic receptor expressed in CHO cells assessed as increase of cAMP level after 30 mins; assay type: functional, cell-based; method in brief: as §1
[8] = test system: Rattus norvegicus; test: Cardiotoxicity in anesthetized Sprague-Dawley rat assessed as decrease in heart rate at 3 mg/kg, iv measured for 30 mins relative to control; assay type: toxicity, organism-based; set-up: scale not given: the % may be the effect or the level left; details: in vivo, 0.5 h
Method in brief: (§2)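 Male Sprague-Dawley rats (200-300 g) were anesthetized with sodium pentobarbital (50 mg/kg i.p. plus 25 mg/kg s.c.). The compound was injected via the cannulated left femoral vein once BP and HR were stable, and HR and MBP were recorded for 30 min. Results are the maximum % increase or decrease from baseline, as mean ± SEM. Where given, silodosin (0.01 mg/kg iv) preceded the compound.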

[9] = test system: Rattus norvegicus; test: Cardiotoxicity in anesthetized Sprague-Dawley rat assessed as decrease in mean blood pressure at 3 mg/kg, iv measured for 30 mins relative to control; assay type: toxicity, organism-based; set-up: scale not given: the % may be the effect or the level left; details: in vivo, 0.5 h; method in brief: as §2
[10] = biological target: Beta-3 adrenergic receptor (Rattus norvegicus) (UniProt P26255); test: Intrinsic activity at rat beta3-adrenergic receptor relative to isoproterenol
[11] = biological target: Beta-2 adrenergic receptor (Homo sapiens, UniProt P07550); test: Agonist activity at human beta2-adrenergic receptor expressed in CHO cells assessed as increase of cAMP level after 30 mins; assay type: functional, cell-based; method in brief: as §1
[12] = test system: Rattus norvegicus; test: Cardiotoxicity in anesthetized Sprague-Dawley rat assessed as increase in heart rate at 3 mg/kg, iv measured for 30 mins relative to control; assay type: toxicity, organism-based; details: in vivo, 0.5 h; method in brief: as §2
[13] = Agonist activity at marmoset beta3-adrenergic receptor; set-up: species or system Callithrix jacchus; method in brief: as §1
[14] = biological target: Beta-3 adrenergic receptor (Rattus norvegicus, UniProt P26255); test: Agonist activity at rat beta3-adrenergic receptor
[15] = organism: Callithrix jacchus; test: Agonist activity at beta3-adrenergic receptor in isolated marmoset urinary bladder smooth muscle assessed as reduction of KCl-induced muscle contraction; assay type: tissue-based
Method in brief: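 Marmosets anesthetized with ketamine hydrochloride (15 mg/kg, i.m.) and exsanguinated. Bladder body strips (about 10-15 mm × 2-5 mm) were held in Krebs-Henseleit gassed with 95% O2/5% CO2 at 37 °C under 1 g resting tension and equilibrated over 30 min. Tension was recorded isometrically. After the top concentration, papaverine (final 10⁻⁴ mol/L) set each strip's maximum relaxation.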

[16] = test system: Rattus norvegicus; test: Cardiotoxicity in anesthetized Sprague-Dawley rat assessed as increase in mean blood pressure at 3 mg/kg, iv measured for 30 mins relative to control; assay type: toxicity, organism-based; details: in vivo, 0.5 h; method in brief: as §2

Sequence of Beta-1 adrenergic receptor (P08588 whole entry): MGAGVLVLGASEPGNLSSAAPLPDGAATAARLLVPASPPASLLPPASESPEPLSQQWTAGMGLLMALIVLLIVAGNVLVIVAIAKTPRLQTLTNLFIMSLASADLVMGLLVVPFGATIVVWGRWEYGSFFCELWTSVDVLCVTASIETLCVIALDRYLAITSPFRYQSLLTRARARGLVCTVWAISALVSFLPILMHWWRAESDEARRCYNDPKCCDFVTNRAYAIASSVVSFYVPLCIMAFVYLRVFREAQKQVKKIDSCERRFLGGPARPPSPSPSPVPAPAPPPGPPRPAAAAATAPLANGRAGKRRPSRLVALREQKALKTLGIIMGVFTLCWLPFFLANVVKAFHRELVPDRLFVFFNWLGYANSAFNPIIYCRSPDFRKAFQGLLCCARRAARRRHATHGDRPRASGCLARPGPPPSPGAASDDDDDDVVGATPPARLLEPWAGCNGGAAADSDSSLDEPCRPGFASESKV
Sequence of Beta-2 adrenergic receptor (P07550 whole entry): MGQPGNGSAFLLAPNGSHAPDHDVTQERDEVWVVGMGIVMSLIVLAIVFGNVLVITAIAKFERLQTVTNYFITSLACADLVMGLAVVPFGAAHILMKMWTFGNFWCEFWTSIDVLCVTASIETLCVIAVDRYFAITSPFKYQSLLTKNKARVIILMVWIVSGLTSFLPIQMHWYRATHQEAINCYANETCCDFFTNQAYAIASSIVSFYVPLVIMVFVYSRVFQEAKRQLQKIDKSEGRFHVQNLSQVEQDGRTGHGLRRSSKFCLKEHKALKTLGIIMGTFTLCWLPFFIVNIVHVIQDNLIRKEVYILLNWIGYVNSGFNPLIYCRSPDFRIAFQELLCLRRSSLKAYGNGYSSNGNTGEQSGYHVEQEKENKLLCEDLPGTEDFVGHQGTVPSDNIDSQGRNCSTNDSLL
Sequence of Beta-3 adrenergic receptor (Rattus norvegicus, UniProt P26255) (P26255 whole entry): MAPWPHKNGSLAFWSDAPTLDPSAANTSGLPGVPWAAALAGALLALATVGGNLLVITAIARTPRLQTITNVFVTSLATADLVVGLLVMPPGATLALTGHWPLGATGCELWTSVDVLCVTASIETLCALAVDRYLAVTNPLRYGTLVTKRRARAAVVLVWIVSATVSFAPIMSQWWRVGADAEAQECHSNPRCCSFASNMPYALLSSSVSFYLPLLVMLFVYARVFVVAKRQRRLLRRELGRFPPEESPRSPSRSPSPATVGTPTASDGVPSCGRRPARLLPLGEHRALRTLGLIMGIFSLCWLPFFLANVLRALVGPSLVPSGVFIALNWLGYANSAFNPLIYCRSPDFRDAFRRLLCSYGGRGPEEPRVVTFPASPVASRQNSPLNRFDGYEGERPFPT
Sequence of Beta-3 adrenergic receptor (Rattus norvegicus) (P26255 whole entry): as above

SMILES: CS(=O)(=O)Nc1cccc([C@@H](O)CNCCOc2ccc3c(C(F)(F)F)n[nH]c3c2)c1
- Intrinsic activity [1]: 86%
- EC50 [2]: 64 nM
- EC50 [3]: 812 nM
- Intrinsic activity [4]: 31%
- Ratio EC50 [5]: 13

SMILES: CC(C)c1n[nH]c2cc(OCCNC[C@H](O)c3cccc(NS(C)(=O)=O)c3)ccc12
- Intrinsic activity [6]: 75%
- EC50 [7]: > 10000 nM
- Activity [8]: 1.8%
- Intrinsic activity [1]: 69%
- Activity [9]: 7.6%
- EC50 [2]: 13 nM
- Intrinsic activity [10]: 95%
- EC50 [11]: > 10000 nM
- Activity [12]: 3.3%
- EC50 [13]: 15 nM
- EC50 [14]: 535 nM
- EC50 [3]: > 10000 nM
- Activity [15]: Active
- Intrinsic activity [4]: 9.1%
- Activity [16]: 4.7%
- Ratio EC50 [5]: > 769

SMILES: CCc1n[nH]c2cc(OCCNC[C@H](O)c3cccc(NS(C)(=O)=O)c3)ccc12
- EC50 [7]: > 10000 nM
- Activity [8]: 1.6%
- Intrinsic activity [1]: 78%
- Activity [9]: 10.8%
- EC50 [2]: 14 nM
- EC50 [11]: > 10000 nM
- Activity [12]: 9.6%
- Intrinsic activity [4]: 31%
- Activity [16]: 3.1%
- Ratio EC50 [5]: 61

SMILES: CS(=O)(=O)Nc1cccc([C@@H](O)CNCCOc2ccc3c(Cl)n[nH]c3c2)c1
- Intrinsic activity [1]: 89%
- EC50 [2]: 43 nM
- EC50 [3]: 61 nM
- Intrinsic activity [4]: 91%
- Ratio EC50 [5]: 1.4

SMILES: Nc1nc(CC(=O)Nc2ccc(CCNC[C@H](O)c3ccccc3)cc2)cs1 [MIRABEGRON]
- Activity [9]: 38.3%
- Activity [12]: 10%
- Activity [16]: 3.5%

SMILES: CS(=O)(=O)Nc1cccc([C@@H](O)CNCCOc2ccc3c(C4CC4)n[nH]c3c2)c1
- EC50 [7]: > 10000 nM
- Activity [8]: 3.3%
- Intrinsic activity [1]: 72%
- Activity [9]: 11%
- EC50 [2]: 17 nM
- EC50 [11]: > 10000 nM
- Activity [12]: 5.7%
- EC50 [3]: 1550 nM
- Intrinsic activity [4]: 19%
- Activity [16]: 2.7%
- Ratio EC50 [5]: 91

SMILES: CS(=O)(=O)Nc1cccc([C@@H](O)CNCCOc2ccc3c(-c4ccccc4)n[nH]c3c2)c1
- Intrinsic activity [1]: 29%
- EC50 [2]: > 10000 nM
- EC50 [3]: > 10000 nM
- Intrinsic activity [4]: 6%

SMILES: CC(C)(C)c1n[nH]c2cc(OCCNC[C@H](O)c3cccc(NS(C)(=O)=O)c3)ccc12
- Intrinsic activity [1]: 62%
- EC50 [2]: 338 nM
- EC50 [3]: > 10000 nM
- Intrinsic activity [4]: 19%
- Ratio EC50 [5]: > 30

SMILES: CS(=O)(=O)Nc1cccc([C@@H](O)CNCCOc2ccc3c(CO)n[nH]c3c2)c1
- EC50 [2]: 111 nM
- EC50 [3]: 33 nM

SMILES: CS(=O)(=O)Nc1cccc([C@@H](O)CNCCOc2ccc3c(C4CCC4)n[nH]c3c2)c1
- Intrinsic activity [1]: 68%
- EC50 [2]: 66 nM
- EC50 [3]: > 10000 nM
- Intrinsic activity [4]: 4%
- Ratio EC50 [5]: > 151

SMILES: COc1n[nH]c2cc(OCCNC[C@H](O)c3cccc(NS(C)(=O)=O)c3)ccc12
- Intrinsic activity [1]: 70%
- EC50 [2]: 40 nM
- EC50 [3]: 252 nM
- Intrinsic activity [4]: 60%
- Ratio EC50 [5]: 6.3

SMILES: CCOc1n[nH]c2cc(OCCNC[C@H](O)c3cccc(NS(C)(=O)=O)c3)ccc12
- Intrinsic activity [1]: 69%
- EC50 [2]: 71 nM
- EC50 [3]: 277 nM
- Intrinsic activity [4]: 59%
- Ratio EC50 [5]: 3.9
